Experiments:
Settings in all cases: stereoisomer not certain
UniProt Q8VGJ5 = target: T1, UniProt Q8VGJ5
T1 sequence (whole entry): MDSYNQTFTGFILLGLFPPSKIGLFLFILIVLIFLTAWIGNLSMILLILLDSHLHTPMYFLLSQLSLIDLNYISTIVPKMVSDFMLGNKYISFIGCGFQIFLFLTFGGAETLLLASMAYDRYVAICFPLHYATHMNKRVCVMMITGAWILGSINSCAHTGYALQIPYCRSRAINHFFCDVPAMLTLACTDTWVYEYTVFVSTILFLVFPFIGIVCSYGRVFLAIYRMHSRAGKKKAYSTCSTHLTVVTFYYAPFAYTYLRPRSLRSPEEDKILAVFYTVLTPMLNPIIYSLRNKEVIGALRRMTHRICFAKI
Procedure, shortened: (§1)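 Whether a receptor–molecule pair is responsive (active) rests on the original authors' judgment that its measured signal was statistically different from baseline. Pairs without that judgment are non-responsive (inactive). Sources used varied assay methods, commonly transient luciferase assays in mammalian cell lines.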

UniProt Q8VGL0 = target: T2, UniProt Q8VGL0
T2 sequence (whole entry): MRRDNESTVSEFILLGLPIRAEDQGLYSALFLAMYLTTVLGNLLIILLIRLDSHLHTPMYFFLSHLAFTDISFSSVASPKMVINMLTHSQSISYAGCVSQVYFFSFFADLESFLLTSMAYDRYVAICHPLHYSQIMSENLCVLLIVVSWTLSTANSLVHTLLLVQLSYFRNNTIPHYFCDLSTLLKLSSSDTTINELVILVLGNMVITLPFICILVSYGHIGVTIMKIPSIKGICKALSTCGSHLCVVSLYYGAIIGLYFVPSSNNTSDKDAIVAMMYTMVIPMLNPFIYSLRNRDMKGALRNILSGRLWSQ
Procedure, shortened: as §1

UniProt Q8VGL7 = target: T3, UniProt Q8VGL7
T3 sequence (whole entry): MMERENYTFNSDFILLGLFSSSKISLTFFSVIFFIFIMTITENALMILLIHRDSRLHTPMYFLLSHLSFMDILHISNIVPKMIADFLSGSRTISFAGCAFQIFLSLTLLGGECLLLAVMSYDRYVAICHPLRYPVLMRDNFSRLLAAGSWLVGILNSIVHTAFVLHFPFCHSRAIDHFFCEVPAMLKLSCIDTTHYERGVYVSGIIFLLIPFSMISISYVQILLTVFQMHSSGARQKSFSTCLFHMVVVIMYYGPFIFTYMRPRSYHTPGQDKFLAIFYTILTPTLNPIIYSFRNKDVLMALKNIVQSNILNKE
Procedure, shortened: as §1

UniProt Q8VGM2 = target: T4, UniProt Q8VGM2
T4 sequence (whole entry): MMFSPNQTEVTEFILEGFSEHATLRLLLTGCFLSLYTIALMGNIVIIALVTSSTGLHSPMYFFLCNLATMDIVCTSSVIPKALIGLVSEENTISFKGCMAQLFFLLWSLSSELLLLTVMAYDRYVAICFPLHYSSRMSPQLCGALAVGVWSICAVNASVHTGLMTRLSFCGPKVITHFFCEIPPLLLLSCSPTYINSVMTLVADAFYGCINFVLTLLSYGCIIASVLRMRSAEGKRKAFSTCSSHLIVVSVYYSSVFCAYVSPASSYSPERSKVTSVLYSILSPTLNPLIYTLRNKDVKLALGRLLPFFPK
Procedure, shortened: as §1

UniProt Q8VGP6 = target: T5, UniProt Q8VGP6
T5 sequence (whole entry): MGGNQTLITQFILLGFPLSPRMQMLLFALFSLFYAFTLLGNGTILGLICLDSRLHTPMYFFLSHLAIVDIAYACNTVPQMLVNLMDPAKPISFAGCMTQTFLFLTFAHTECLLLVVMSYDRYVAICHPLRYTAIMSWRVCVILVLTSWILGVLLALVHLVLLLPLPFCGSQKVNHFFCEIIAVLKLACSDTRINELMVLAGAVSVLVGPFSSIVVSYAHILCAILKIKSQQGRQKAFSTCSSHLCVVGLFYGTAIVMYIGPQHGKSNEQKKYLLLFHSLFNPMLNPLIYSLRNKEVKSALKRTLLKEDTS
Procedure, shortened: as §1

UniProt Q8VGQ3 = target: T6, UniProt Q8VGQ3
T6 sequence (whole entry): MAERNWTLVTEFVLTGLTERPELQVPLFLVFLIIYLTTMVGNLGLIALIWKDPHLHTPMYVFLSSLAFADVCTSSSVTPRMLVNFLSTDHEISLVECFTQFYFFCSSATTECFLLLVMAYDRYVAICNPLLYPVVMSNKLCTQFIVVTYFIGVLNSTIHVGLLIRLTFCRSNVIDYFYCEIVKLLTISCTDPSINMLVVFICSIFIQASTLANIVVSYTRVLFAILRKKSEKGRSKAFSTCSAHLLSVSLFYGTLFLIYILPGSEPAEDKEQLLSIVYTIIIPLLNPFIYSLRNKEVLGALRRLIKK
Procedure, shortened: as §1

UniProt Q8VGT4 = target: T7, UniProt Q8VGT4
T7 sequence (whole entry): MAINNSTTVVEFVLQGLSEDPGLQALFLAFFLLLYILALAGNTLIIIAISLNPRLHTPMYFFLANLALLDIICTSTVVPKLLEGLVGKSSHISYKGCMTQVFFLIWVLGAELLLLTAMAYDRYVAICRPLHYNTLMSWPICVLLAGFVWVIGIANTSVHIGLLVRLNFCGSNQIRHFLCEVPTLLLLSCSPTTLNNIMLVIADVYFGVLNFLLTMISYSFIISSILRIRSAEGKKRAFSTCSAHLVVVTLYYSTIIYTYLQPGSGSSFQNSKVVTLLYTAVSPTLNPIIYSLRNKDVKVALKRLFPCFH
Procedure, shortened: as §1

UniProt Q8VGV1 = target: T8, UniProt Q8VGV1
T8 sequence (whole entry): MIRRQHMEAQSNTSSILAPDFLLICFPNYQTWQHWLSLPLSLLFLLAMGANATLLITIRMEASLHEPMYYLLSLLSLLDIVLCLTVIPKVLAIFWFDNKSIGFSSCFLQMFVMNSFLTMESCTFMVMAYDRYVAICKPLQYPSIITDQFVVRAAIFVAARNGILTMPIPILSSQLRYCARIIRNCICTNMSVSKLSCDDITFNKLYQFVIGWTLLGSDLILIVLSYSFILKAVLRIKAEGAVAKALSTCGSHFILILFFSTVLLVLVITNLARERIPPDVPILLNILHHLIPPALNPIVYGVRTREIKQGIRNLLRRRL
Procedure, shortened: as §1

UniProt Q8VGX5 = target: T9, UniProt Q8VGX5
T9 sequence (whole entry): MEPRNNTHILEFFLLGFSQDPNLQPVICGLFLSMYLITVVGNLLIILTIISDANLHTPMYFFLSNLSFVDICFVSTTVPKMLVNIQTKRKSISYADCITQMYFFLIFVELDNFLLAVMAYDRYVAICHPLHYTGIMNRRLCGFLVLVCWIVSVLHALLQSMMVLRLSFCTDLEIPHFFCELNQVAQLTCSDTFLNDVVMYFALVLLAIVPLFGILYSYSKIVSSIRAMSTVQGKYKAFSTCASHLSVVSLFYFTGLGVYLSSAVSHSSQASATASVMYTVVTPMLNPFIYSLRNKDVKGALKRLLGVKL
Procedure, shortened: as §1

UniProt Q8VGX8 = target: T10, UniProt Q8VGX8
T10 sequence (whole entry): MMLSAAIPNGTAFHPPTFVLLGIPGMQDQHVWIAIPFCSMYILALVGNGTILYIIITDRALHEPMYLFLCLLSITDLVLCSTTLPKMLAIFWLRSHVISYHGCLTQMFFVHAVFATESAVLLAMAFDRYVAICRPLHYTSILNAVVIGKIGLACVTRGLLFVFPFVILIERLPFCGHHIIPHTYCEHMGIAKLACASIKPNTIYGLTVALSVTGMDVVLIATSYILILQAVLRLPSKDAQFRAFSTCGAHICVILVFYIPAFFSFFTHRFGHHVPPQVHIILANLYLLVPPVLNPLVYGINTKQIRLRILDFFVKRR
Procedure, shortened: as §1

UniProt Q8VGY6 = target: T11, UniProt Q8VGY6
T11 sequence (whole entry): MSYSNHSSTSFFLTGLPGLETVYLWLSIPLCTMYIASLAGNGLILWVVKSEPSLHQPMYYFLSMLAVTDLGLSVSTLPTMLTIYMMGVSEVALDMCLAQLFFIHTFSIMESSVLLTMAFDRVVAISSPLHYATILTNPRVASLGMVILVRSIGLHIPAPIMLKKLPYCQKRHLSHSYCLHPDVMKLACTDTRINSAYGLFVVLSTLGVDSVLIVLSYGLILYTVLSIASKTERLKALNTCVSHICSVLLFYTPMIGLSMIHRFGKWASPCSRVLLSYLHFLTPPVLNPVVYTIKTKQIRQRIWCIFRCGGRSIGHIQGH
Procedure, shortened: as §1

UniProt Q8VGZ2 = target: T12, UniProt Q8VGZ2
T12 sequence (whole entry): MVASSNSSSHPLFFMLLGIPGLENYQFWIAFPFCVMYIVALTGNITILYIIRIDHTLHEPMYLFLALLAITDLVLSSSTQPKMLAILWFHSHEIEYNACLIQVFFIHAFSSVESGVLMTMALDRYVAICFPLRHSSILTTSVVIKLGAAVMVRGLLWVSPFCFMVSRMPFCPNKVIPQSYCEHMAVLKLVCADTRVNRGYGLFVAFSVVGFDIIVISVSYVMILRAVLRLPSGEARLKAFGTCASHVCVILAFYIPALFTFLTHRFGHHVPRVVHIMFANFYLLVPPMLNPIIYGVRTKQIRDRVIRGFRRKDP
Procedure, shortened: as §1

UniProt Q8VGZ7 = target: T13, UniProt Q8VGZ7
T13 sequence (whole entry): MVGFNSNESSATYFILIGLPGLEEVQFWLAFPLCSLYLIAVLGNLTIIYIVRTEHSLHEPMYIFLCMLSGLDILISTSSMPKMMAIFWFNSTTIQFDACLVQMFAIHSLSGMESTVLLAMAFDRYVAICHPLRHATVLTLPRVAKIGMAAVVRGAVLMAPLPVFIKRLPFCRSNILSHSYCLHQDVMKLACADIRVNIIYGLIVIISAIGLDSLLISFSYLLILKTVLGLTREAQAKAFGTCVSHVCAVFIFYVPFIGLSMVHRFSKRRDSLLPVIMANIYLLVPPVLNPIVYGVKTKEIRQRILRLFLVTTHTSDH
Procedure, shortened: as §1

UniProt Q8VH10 = target: T14, UniProt Q8VH10
T14 sequence (whole entry): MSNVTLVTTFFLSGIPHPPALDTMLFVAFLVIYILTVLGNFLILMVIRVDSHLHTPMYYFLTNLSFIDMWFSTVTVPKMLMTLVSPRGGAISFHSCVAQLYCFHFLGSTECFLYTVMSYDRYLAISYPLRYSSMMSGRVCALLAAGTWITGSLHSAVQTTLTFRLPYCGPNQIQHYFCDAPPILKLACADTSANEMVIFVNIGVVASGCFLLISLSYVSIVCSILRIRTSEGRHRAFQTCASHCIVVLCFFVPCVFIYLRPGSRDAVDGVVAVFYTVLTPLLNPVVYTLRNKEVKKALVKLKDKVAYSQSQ
Procedure, shortened: as §1

UniProt Q8VH20 = target: T15, UniProt Q8VH20
T15 sequence (whole entry): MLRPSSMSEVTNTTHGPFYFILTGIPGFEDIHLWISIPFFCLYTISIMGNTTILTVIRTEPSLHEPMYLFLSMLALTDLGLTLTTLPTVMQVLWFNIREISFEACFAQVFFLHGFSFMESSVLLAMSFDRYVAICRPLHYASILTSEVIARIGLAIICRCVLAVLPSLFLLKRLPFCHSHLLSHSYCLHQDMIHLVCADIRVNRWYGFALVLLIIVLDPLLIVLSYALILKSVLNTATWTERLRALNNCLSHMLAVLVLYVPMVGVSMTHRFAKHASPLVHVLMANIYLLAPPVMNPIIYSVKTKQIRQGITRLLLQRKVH
Procedure, shortened: as §1

Measured: odorant receptor agonist call;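 note: active if original authors judged signal statistically different from baseline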

C=CCc1ccccc1
inactive: all assays above
